Results: ChEMBL document CHEMBL3102767, “Identifying novel targets in renal cell carcinoma: design and synthesis of affinity chromatography reagents” (Bioorg Med Chem, 2014)
pIC50: −log10 of the molar value.

What was measured:
[1] = Selectivity ratio of IC50 for human RCC4/VHL cells to IC50 for human RCC4 cells; format: functional
In short: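 IC50 values from 4-day XTT growth inhibition in RCC4/VHL and parental RCC4 cells (serial dilution from 40 µM top, triplicate); ratio taken as RCC4/VHL IC50 over RCC4 IC50.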

[2] = Cytotoxicity against human RCC4/VHL cells after 4 days by XTT assay; format: functional, cell-based; conditions: 96 h
In short: (§1)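 RCC4 (VHL-null) and RCC4/VHL (VHL reintroduced) cells kept in DMEM plus 10% FCS. After 4 d, media removed; XTT (0.3 mg/mL) with N-methyl dibenzopyrazine methyl sulfate in phenol red-free media added, 1–2 h at 37 °C. IC50 = concentration giving 50% growth inhibition.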

[3] = Cytotoxicity against human RCC4 cells after 4 days by XTT assay; format: functional, cell-based; conditions: RCC4, 96 h; in short: as §1

Question: What does the source list for `CC(C)(C)c1ccc(S(=O)(=O)NCc2ccc(C(=O)Nc3cccnc3)cc2)cc1`?
Answer: Ratio IC50 [1]: >250; pIC50 [2]: < 4.40; pIC50 [3]: 6.80

Question: With `Cc1cccc(Nc2nc(-c3ccnc(-c4cn(CCCCCCN)nn4)c3)cs2)c1.O=C(O)C(F)(F)F` as the molecule, how does the “Ratio IC50” value [1] read?
Answer: Its value is 1.5.

Question: What about the pIC50 [2] of the same molecule?
Answer: The pIC50 was 5.59.

Question: And the pIC50 [3]?
Answer: The pIC50 was 5.77.

Question: With `Cc1cccc(Nc2nc(-c3ccnc(-c4cn(CCOCCOCCOCCOCCOCCOCCN)nn4)c3)cs2)c1` as the molecule, how does the pIC50 [2] read?
Answer: The pIC50 was under 4.40.

Question: And the pIC50 [3]?
Answer: The pIC50 was under 4.40.

Question: With `CCN(c1cccc(C)c1)c1nc(-c2ccnc(-c3cn(CCOCCOCCOCCOCCOCCOCCN)nn3)c2)cs1` as the molecule, how does the pIC50 [2] read?
Answer: The pIC50 was under 4.40.

Question: What about the pIC50 [3] of the same molecule?
Answer: The pIC50 was under 4.40.

Question: For `Cc1cccc(Nc2nc(-c3ccncc3-c3cn(CCOCCOCCOCCOCCOCCOCCN)nn3)cs2)c1.O=C(O)C(F)(F)F`, which “Ratio IC50” value [1] is on record?
Answer: The value was 1.3.

Question: And the pIC50 [2]?
Answer: Its pIC50 is 5.41.

Question: And the pIC50 [3]?
Answer: Its pIC50 is 5.54.

Question: With `CCN(c1cccc(C)c1)c1nc(-c2ccncc2-c2cn(CCOCCOCCOCCOCCOCCOCCN)nn2)cs1` as the molecule, how does the pIC50 [2] read?
Answer: Its pIC50 is under 4.40.

Question: What about the pIC50 [3] of the same molecule?
Answer: Its pIC50 is under 4.40.

Question: With `NCCOCCOCCOCCOCCOCCOCC#Cc1ccc(S(=O)(=O)NCc2ccc(C(=O)Nc3cccnc3)cc2)cc1` as the molecule, how does the “Ratio IC50” value [1] read?
Answer: The value was over 7.

Question: What about the pIC50 [2] of the same molecule?
Answer: The pIC50 was under 4.40.

Question: What about the pIC50 [3] of the same molecule?
Answer: The pIC50 was 5.24.

Question: For `NCCOCCOCCOCCOCCOCCOCCCc1ccc(S(=O)(=O)NCc2ccc(C(=O)Nc3cccnc3)cc2)cc1`, which “Ratio IC50” value [1] is on record?
Answer: Its value is over 5.

Question: And the pIC50 [2]?
Answer: The pIC50 was under 4.40.

Question: And the pIC50 [3]?
Answer: The pIC50 was 5.10.

Question: With `NCCOCCOCCOCCOCCOCCOCCCc1ccc(S(=O)(=O)NCc2ccc(C(=O)Nc3ccccc3)cc2)cc1` as the molecule, how does the pIC50 [2] read?
Answer: The pIC50 was under 4.40.

Question: And the pIC50 [3]?
Answer: The pIC50 was under 4.40.

Question: For `Cc1cccc(S(=O)(=O)NCc2ccc(C(=O)Nc3cccnc3)cc2)c1`, which Ratio IC50 [1] is on record?
Answer: Its Ratio IC50 is over 100.

Question: And the pIC50 [3]?
Answer: The pIC50 was over 6.00.

Question: With `Cn1ccc(-c2cccc(S(=O)(=O)NCc3ccc(C(=O)Nc4cccnc4)cc3)c2)n1` as the molecule, how does the “Ratio IC50” value [1] read?
Answer: Its value is over 100.

Question: And the pIC50 [3]?
Answer: Its pIC50 is over 6.00.

Question: Which “Ratio IC50” value [1] does the source give for `COc1ccc(S(=O)(=O)NCc2ccc(C(=O)Nc3cccnc3)cc2)cc1OC` here?
Answer: Its value is over 100.

Question: What about the pIC50 [3] of the same molecule?
Answer: Its pIC50 is over 6.00.

Question: With `CN1CCN(c2ccc(S(=O)(=O)NCc3ccc(C(=O)Nc4cccnc4)cc3)cc2)CC1` as the molecule, how does the “Ratio IC50” value [1] read?
Answer: Its value is over 100.

Question: And the pIC50 [3]?
Answer: Its pIC50 is over 6.00.

Question: For `Cl.O=C(Nc1cccnc1)c1ccc(CNS(=O)(=O)c2ccc(CN3CCOCC3)cc2)cc1`, which “Ratio IC50” value [1] is on record?
Answer: The value was over 100.

Question: What about the pIC50 [3] of the same molecule?
Answer: Its pIC50 is over 6.00.

Question: What does the source list for `CN1CCN(Cc2ccc(S(=O)(=O)NCc3ccc(C(=O)Nc4cccnc4)cc3)cc2)CC1`?
Answer: Ratio IC50 [1]: >100; pIC50 [3]: > 6.00

Question: Which “Ratio IC50” value [1] does the source give for `Cc1cccc(Nc2nc(-c3ccncc3)cs2)c1` here?
Answer: The value was 19.

Question: What about the pIC50 [2] of the same molecule?
Answer: The pIC50 was 4.40.

Question: What about the pIC50 [3] of the same molecule?
Answer: Its pIC50 is 5.68.
